According to ChEMBL document CHEMBL1130071, “Pyrrolomorphinans as delta opioid receptor antagonists. The role of steric hindrance in conferring selectivity” (J Med Chem, 1997):

target: Mu-type opioid receptor (Cavia porcellus) (UniProt P97266); assay: Agonist activity against guinea pig ileum Opioid receptor mu 1; assay type: functional, tissue-based
Summary of the method: (§1)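 Agonist activity in MVD or GPI preparations; ligands that were not full agonists tested at 1 µM, activity expressed as percent of maximal response.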

Chain of Mu-type opioid receptor (Cavia porcellus) (P97266 whole entry): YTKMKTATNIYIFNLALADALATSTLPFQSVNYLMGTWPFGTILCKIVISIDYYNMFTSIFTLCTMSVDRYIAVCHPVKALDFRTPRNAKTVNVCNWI

| SMILES | IC50 ratio |
| --- | --- |
| Oc1ccc2c3c1O[C@H]1c4[nH]cc(-c5ccccc5)c4C[C@@]4(O)C(C2)N(CC2CC2)CCC314 (stereo partly specified) | 2.3 |
| Cc1c(CC(C)C)[nH]c2c1C[C@@]1(O)C3Cc4ccc(O)c5c4C1(CCN3CC1CC1)[C@H]2O5 (stereo partly specified) | 380 |

target: Mu-type opioid receptor (Cavia porcellus) (UniProt P97266); assay: Agonist guinea pig ileum (Opioid receptor mu 1); assay type: functional, tissue-based; summary of the method: as §1

| SMILES | IC50 ratio |
| --- | --- |
| Oc1ccc2c3c1O[C@H]1c4[nH]c(-c5ccccc5)c(-c5ccccc5)c4C[C@@]4(O)C(C2)N(CC2CC2)CCC314 (stereo partly specified) | 1.2 |

target: Kappa-type opioid receptor (Cavia porcellus) (UniProt P41144); assay: Activity against Opioid receptor kappa 1 on electrically stimulated guinea pig ileum using ethylketazocine as the standard agonist.; assay type: functional, tissue-based
Sequence (P41144 whole entry): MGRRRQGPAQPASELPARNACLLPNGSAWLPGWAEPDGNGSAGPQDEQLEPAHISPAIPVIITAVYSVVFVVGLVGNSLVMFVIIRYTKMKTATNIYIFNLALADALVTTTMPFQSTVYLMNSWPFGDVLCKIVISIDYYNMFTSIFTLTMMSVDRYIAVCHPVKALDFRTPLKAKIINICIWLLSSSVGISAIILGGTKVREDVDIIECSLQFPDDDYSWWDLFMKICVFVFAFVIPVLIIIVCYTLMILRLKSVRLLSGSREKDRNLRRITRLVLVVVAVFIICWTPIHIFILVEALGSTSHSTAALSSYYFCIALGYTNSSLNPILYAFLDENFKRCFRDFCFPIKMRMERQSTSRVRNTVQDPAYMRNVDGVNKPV
Summary of the method: (§2)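 Antagonist test in electrically stimulated smooth muscle, DADLE in MVD, morphine or ethylketazocine in GPI: ligand (100 nM) preincubated with the preparation 15 min before agonist testing. IC50 ratio = agonist IC50 with test compound / control IC50 in same preparation; Ke = [antagonist]/(IC50 ratio − 1).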

| SMILES | Ke [nM] |
| --- | --- |
| Oc1ccc2c3c1O[C@H]1c4[nH]ccc4C[C@@]4(O)C(C2)N(CC2CC2)CCC314 (stereo partly specified) | 3.2 |
| Cn1c2c(c3c1[C@@H]1Oc4c(O)ccc5c4C14CCN(CC1CC1)C(C5)[C@]4(O)C3)CCCC2 (stereo partly specified) | 254 |

target: Kappa-type opioid receptor (Mus musculus, UniProt P33534); assay: Binding affinity against Opioid receptor kappa 1 binding in ICR mouse brain membranes using the radioligand [3H]U-69593; assay type: cell membranes, Membrane
Sequence (P33534 whole entry): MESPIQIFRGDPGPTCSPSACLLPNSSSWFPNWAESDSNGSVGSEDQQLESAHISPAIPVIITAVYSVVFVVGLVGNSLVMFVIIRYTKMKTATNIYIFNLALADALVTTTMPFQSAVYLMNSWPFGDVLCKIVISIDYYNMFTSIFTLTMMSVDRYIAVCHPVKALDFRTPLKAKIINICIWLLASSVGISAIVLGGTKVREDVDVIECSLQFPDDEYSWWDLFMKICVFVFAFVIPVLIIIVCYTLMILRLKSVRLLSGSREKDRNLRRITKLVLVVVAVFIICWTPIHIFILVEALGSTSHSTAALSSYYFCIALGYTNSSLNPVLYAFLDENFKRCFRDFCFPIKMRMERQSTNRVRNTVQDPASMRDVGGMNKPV
Summary of the method: (§3)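 Competition binding on ICR mouse brain membranes using selective radioligands: [3H]naltrindole (δ), [3H]DAMGO (μ), [3H]U69593 (κ). Ki reported as mean ± SEM of at least three determinations.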

| SMILES | Ki [nM] |
| --- | --- |
| Oc1ccc2c3c1O[C@H]1c4[nH]c5ccccc5c4C[C@@]4(O)[C@@H](C2)N(CC2CC2)CC[C@]314 [NALTRINDOLE] | 355 |
| Oc1ccc2c3c1O[C@H]1c4[nH]cc(-c5ccccc5)c4C[C@@]4(O)C(C2)N(CC2CC2)CCC314 (stereo partly specified) | 45 |

target: Delta-type opioid receptor (Mus musculus) (UniProt P32300); assay: Activity against Opioid receptor delta 1 on electrically stimulated mouse vas deferens using DADLE as agonist; assay type: functional, tissue-based; summary of the method: as §2
Sequence (P32300 whole entry): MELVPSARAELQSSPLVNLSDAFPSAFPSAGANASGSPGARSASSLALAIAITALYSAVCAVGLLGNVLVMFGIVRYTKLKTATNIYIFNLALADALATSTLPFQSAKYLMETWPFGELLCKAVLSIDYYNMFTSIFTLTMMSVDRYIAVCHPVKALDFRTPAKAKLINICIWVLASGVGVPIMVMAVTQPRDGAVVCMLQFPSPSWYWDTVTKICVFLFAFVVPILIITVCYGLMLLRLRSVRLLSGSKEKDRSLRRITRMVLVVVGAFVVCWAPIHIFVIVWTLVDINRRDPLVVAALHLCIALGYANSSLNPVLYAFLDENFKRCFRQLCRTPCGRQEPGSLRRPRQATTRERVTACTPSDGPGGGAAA

| SMILES | Ke [nM] |
| --- | --- |
| Oc1ccc2c3c1O[C@H]1c4[nH]ccc4C[C@@]4(O)C(C2)N(CC2CC2)CCC314 (stereo partly specified) | 3.2 |
| Cc1c(CC(C)C)[nH]c2c1C[C@@]1(O)C3Cc4ccc(O)c5c4C1(CCN3CC1CC1)[C@H]2O5 (stereo partly specified) | 3.3 |

target: Mu-type opioid receptor (Cavia porcellus) (UniProt P97266); assay: Agonist guinea pig ileum; assay type: functional, tissue-based; summary of the method: as §1

| SMILES | IC50 ratio |
| --- | --- |
| Oc1ccc2c3c1O[C@H]1c4[nH]c(-c5ccccc5)c(-c5ccccc5)c4C[C@@]4(O)C(C2)N(CC2CC2)CCC314 (stereo partly specified) | 1.1 |

target: Mu-type opioid receptor (Cavia porcellus) (UniProt P97266); assay: Activity against mu receptor on electrically stimulated guinea pig ileum using morphine as the standard agonist (Opioid receptor mu 1); assay type: functional, tissue-based; summary of the method: as §2

| SMILES | Ke [nM] |
| --- | --- |
| Oc1ccc2c3c1O[C@H]1c4[nH]ccc4C[C@@]4(O)C(C2)N(CC2CC2)CCC314 (stereo partly specified) | 0.65 |
| Cn1c2c(c3c1[C@@H]1Oc4c(O)ccc5c4C14CCN(CC1CC1)C(C5)[C@]4(O)C3)CCCC2 (stereo partly specified) | 158 |

target: Delta-type opioid receptor (Mus musculus, UniProt P32300); assay: Binding affinity against Opioid receptor delta 1 receptor binding in ICR mouse brain membranes using the radioligand [3H]naltrindole; assay type: cell membranes, Membrane; summary of the method: as §3
Sequence (P32300 whole entry): as above

| SMILES | Ki [nM] |
| --- | --- |
| Oc1ccc2c3c1O[C@H]1c4[nH]c5ccccc5c4C[C@@]4(O)[C@@H](C2)N(CC2CC2)CC[C@]314 [NALTRINDOLE] | 0.04 |
| Oc1ccc2c3c1O[C@H]1c4[nH]cc(-c5ccccc5)c4C[C@@]4(O)C(C2)N(CC2CC2)CCC314 (stereo partly specified) | 2.7 |

target: Mu-type opioid receptor (Mus musculus, UniProt P42866); assay: Binding affinity against Opioid receptor mu 1 binding in ICR mouse brain membranes using the radioligand [3H][Ala2,Glyol5]enkephalin; assay type: cell membranes, Membrane; summary of the method: as §3
Sequence (P42866 whole entry): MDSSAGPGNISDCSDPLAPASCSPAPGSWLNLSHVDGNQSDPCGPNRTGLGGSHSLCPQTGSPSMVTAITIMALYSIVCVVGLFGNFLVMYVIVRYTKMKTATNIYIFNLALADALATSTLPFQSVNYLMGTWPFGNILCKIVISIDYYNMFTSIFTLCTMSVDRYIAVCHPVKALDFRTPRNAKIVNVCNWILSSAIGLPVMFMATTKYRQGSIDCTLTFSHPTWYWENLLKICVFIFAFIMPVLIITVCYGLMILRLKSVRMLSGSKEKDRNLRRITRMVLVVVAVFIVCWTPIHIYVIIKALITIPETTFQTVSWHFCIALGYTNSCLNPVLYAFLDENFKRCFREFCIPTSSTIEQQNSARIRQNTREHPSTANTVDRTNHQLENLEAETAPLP

| SMILES | Ki [nM] |
| --- | --- |
| Oc1ccc2c3c1O[C@H]1c4[nH]c5ccccc5c4C[C@@]4(O)[C@@H](C2)N(CC2CC2)CC[C@]314 [NALTRINDOLE] | 6.1 |
| Oc1ccc2c3c1O[C@H]1c4[nH]cc(-c5ccccc5)c4C[C@@]4(O)C(C2)N(CC2CC2)CCC314 (stereo partly specified) | 21 |

target: Kappa-type opioid receptor (Homo sapiens) (UniProt P41145); assay: Selectivity ratio measured as the delta IC50 to that of kappa IC50 values.; assay type: functional
Sequence (P41145 whole entry): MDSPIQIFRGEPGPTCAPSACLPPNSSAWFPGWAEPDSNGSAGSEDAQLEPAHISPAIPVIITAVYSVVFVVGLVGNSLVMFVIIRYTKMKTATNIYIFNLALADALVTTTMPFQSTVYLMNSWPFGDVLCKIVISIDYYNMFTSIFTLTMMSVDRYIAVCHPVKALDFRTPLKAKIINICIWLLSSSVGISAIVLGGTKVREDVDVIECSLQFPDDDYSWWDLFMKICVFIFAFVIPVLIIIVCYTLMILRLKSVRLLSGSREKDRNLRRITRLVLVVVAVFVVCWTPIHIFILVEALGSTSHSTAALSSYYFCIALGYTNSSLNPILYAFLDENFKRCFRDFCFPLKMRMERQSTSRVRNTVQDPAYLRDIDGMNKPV

| SMILES | Selectivity ratio |
| --- | --- |
| Oc1ccc2c3c1O[C@H]1c4[nH]c(-c5ccccc5)c(-c5ccccc5)c4C[C@@]4(O)C(C2)N(CC2CC2)CCC314 (stereo partly specified) | 1 |
| O=C1/C(=C/c2ccccc2)C[C@@]2(O)[C@H]3Cc4ccc(O)c5c4[C@@]2(CCN3CC2CC2)[C@H]1O5 | 18 |
| Oc1ccc2c3c1O[C@H]1c4[nH]ccc4C[C@@]4(O)C(C2)N(CC2CC2)CCC314 (stereo partly specified) | 0.17 |
| Oc1ccc2c3c1O[C@H]1c4[nH]cc(-c5ccccc5)c4C[C@@]4(O)C(C2)N(CC2CC2)CCC314 (stereo partly specified) | 0.7 |

target: Delta-type opioid receptor (Homo sapiens) (UniProt P41143); assay: Selectivity ratio measured as the kappa Ki to that of delta Ki values.
Sequence (P41143 whole entry): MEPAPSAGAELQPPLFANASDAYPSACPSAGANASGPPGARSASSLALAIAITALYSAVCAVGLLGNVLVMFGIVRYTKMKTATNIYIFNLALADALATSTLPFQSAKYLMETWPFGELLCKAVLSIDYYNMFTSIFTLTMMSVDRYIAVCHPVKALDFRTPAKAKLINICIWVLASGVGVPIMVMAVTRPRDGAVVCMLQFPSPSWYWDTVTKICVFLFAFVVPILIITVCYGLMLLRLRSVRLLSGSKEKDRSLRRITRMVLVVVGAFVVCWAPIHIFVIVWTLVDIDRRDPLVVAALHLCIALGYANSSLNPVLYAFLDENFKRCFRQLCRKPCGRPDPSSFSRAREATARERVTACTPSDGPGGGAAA
Summary of the method: (§4)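 Ki selectivity ratio = Ki at κ or μ (ICR mouse brain membranes, [3H]U69593 or [3H]DAMGO) divided by Ki at δ ([3H]naltrindole competition).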

| SMILES | Selectivity ratio |
| --- | --- |
| Oc1ccc2c3c1O[C@H]1c4[nH]cc(-c5ccccc5)c4C[C@@]4(O)C(C2)N(CC2CC2)CCC314 (stereo partly specified) | 16.7 |

target: Delta-type opioid receptor (Homo sapiens) (UniProt P41143); assay: Selectivity ratio measured as the mu Ki to that of delta Ki values.; summary of the method: as §4

| SMILES | Selectivity ratio |
| --- | --- |
| Oc1ccc2c3c1O[C@H]1c4[nH]cc(-c5ccccc5)c4C[C@@]4(O)C(C2)N(CC2CC2)CCC314 (stereo partly specified) | 7.8 |

target: Mu-type opioid receptor (Homo sapiens) (UniProt P35372); assay: Selectivity ratio measured as the delta IC50 to that of mu IC50 values.; assay type: functional
Sequence (P35372 whole entry): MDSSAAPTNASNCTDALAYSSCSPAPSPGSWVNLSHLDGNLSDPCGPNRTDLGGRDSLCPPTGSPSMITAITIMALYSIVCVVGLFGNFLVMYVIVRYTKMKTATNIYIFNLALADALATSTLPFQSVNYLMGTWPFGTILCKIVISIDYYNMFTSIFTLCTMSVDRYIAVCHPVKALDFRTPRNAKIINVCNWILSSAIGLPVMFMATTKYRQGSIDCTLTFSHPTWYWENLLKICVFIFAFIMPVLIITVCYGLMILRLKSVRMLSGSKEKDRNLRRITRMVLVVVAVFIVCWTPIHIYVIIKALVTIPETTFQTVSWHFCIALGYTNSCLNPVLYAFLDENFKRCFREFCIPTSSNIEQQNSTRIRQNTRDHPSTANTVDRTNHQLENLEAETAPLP

| SMILES | Selectivity ratio |
| --- | --- |
| Oc1ccc2c3c1O[C@H]1c4[nH]c(-c5ccccc5)c(-c5ccccc5)c4C[C@@]4(O)C(C2)N(CC2CC2)CCC314 (stereo partly specified) | 1 |
| O=C1/C(=C/c2ccccc2)C[C@@]2(O)[C@H]3Cc4ccc(O)c5c4[C@@]2(CCN3CC2CC2)[C@H]1O5 | 2.7 |
| Oc1ccc2c3c1O[C@H]1c4[nH]ccc4C[C@@]4(O)C(C2)N(CC2CC2)CCC314 (stereo partly specified) | 0.03 |
| Oc1ccc2c3c1O[C@H]1c4[nH]cc(-c5ccccc5)c4C[C@@]4(O)C(C2)N(CC2CC2)CCC314 (stereo partly specified) | 0.7 |

target: Delta-type opioid receptor (Mus musculus) (UniProt P32300); assay: Agonist activity in mouse vas deferens assay relative to DADLE; assay type: functional, tissue-based; summary of the method: as §1

| SMILES | IC50 ratio |
| --- | --- |
| Oc1ccc2c3c1O[C@H]1c4[nH]c(-c5ccccc5)c(-c5ccccc5)c4C[C@@]4(O)C(C2)N(CC2CC2)CCC314 (stereo partly specified) | 1.4 |
| Oc1ccc2c3c1O[C@H]1c4[nH]cc(-c5ccccc5)c4C[C@@]4(O)C(C2)N(CC2CC2)CCC314 (stereo partly specified) | 1.5 |
| Cc1c(CC(C)C)[nH]c2c1C[C@@]1(O)C3Cc4ccc(O)c5c4C1(CCN3CC1CC1)[C@H]2O5 (stereo partly specified) | 32 |

target: Kappa-type opioid receptor (Cavia porcellus) (UniProt P41144); assay: Agonist activity against guinea pig ileum kappa receptor relative to ethylketazocine; assay type: functional, tissue-based; summary of the method: as §1

| SMILES | IC50 ratio |
| --- | --- |
| Oc1ccc2c3c1O[C@H]1c4[nH]cc(-c5ccccc5)c4C[C@@]4(O)C(C2)N(CC2CC2)CCC314 (stereo partly specified) | 2.1 |
| Cc1c(CC(C)C)[nH]c2c1C[C@@]1(O)C3Cc4ccc(O)c5c4C1(CCN3CC1CC1)[C@H]2O5 (stereo partly specified) | 380 |
